The source of these data is ChEMBL document CHEMBL1154081, “Synthesis of uracil nucleotide analogs with a modified, acyclic ribose moiety as P2Y(2) receptor antagonists” (Bioorg Med Chem, 2009).

Format in all cases: functional, cell-based
Assay [1] has as its target T1, P2Y purinoceptor 2 (Mus musculus, UniProt P35383). Briefly: Antagonist activity at mouse P2Y2 receptor expressed in NG108-15 hybrid cells assessed as inhibition of 3 uM UTP-induced intracellular calcium release preincubated 30 mins before UTP challenge by fluorescence assay. Put shortly:
(§1)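 Oregon Green-loaded NG108-15 cells in Krebs–HEPES pH 7.4, 17,000 cells/well, preincubated at 37 °C for at least 30 min with two concentrations of test compound. UTP agonist then injected, and the inhibition of the intracellular Ca2+ fluorescence rise was measured at 520 nm. Quadruplicate determinations.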
A general note: Calcium assays in cells follow changes in intracellular calcium, usually with a dye or a luminescent sensor.

The target of assay [2] is T1, P2Y purinoceptor 2. Briefly: (§2) Antagonist activity at mouse P2Y2 receptor expressed in NG108-15 hybrid cells assessed as inhibition of 1 uM UTP-induced intracellular calcium release preincubated 30 mins before UTP challenge by fluorescence assay. Put shortly:
as §1

The target in assay [3] is P2Y purinoceptor 2 (Mus musculus) (UniProt P35383). Described as §2. Put shortly: as §1
Sequence of P2Y purinoceptor 2 (Mus musculus) (P35383 whole entry): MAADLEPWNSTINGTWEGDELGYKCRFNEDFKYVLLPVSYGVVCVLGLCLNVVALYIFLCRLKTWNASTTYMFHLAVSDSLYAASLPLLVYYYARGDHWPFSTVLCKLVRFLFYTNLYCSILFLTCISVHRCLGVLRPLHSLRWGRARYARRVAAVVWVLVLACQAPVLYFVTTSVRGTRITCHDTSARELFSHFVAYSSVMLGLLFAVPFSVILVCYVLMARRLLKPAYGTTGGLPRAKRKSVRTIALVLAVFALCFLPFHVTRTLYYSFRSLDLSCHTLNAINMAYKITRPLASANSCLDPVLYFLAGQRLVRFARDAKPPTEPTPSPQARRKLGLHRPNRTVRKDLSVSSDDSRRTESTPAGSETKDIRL
For assay [4], the target named is T1, P2Y purinoceptor 2. The assay is described as follows: Agonist activity at mouse P2Y2 receptor expressed in NG108-15 hybrid cells assessed as increase in intracellular calcium release by fluorescence assay. The method in brief: (§3)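 NG108-15 cells (mouse neuroblastoma × rat glioma; endogenous P2Y2, no P2Y4) grown in DMEM with 10% FBS, penicillin/streptomycin and HAT. Cells loaded 1 h at 25 °C with shaking, with the Ca2+ fluorophore Oregon Green. Cells rinsed twice in Krebs–HEPES pH 7.4 and plated at 17,000 cells/well. Compound in buffer injected, then fluorescence read at 520 nm over 60 × 0.4 s. Quadruplicate points.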

Assay [5] addresses P2Y purinoceptor 2 (Mus musculus) (UniProt P35383). The assay is described as follows: Agonist activity at mouse P2Y2 receptor expressed in NG108-15 hybrid cells assessed as increase in intracellular calcium release at 100 uM by fluorescence assay relative to UTP. The method in brief: as §3

T1 sequence (P35383 whole entry): as above

In the case of `O=c1ccn(CCCCOP(=O)(O)OP(=O)(O)OP(=O)(O)O)c(=O)[nH]1`, the IC50 (commonly the concentration that gives 50% inhibition) on P2Y purinoceptor 2 [1] came to 596 µM.

Turning to `O=c1ccn(CCCCOP(=O)(O)O)c(=O)[nH]1`, the IC50 at P2Y purinoceptor 2 [2] (ng108-15) is no more than 500 µM. Also, the inhibition (as a rule, how much of the control response was suppressed) in assay [3] turned out to be 60%. With `O=c1ccn(CCCCCP(=O)(O)OP(=O)(O)OP(=O)(O)O)c(=O)[nH]1`, at P2Y purinoceptor 2 [2], the 50% inhibitory concentration (IC50) is 166 µM. Turning to `O=c1ccn(COCCOP(=O)(O)OP(=O)(O)OP(=O)(O)O)c(=O)[nH]1`, the IC50 at P2Y purinoceptor 2 [2] is greater than 500 µM. Moreover, the inhibition in assay [3] was determined as 16%. With `O=c1ccn(COCCCOP(=O)(O)OP(=O)(O)OP(=O)(O)O)c(=O)[nH]1`, on P2Y purinoceptor 2 [2], the IC50 stood at 264 µM.

Consider `O=c1ccn(CCCCCOP(=O)(O)OP(=O)(O)OP(=O)(O)O)c(=O)[nH]1`, for which the half-inhibitory concentration (IC50) on P2Y purinoceptor 2 [2] is 500 µM. Also, the inhibition in assay [3] came to 50%. For `O=c1ccn(CCOP(=O)(O)O)c(=O)[nH]1`, in that order: greater than 500 µM and 22%.

For the molecule `O=c1ccn(CCCCP(=O)(O)OP(=O)(O)OP(=O)(O)O)c(=O)[nH]1`, the 50% inhibitory concentration (IC50) at P2Y purinoceptor 2 [2] was found to be 92 µM. In the case of `O=c1ccn([C@@H]2O[C@H](COP(=O)(O)OP(=O)(O)OP(=O)(O)O)[C@@H](O)[C@H]2O)c(=O)[nH]1` [URIDINE TRIPHOSPHATE], the 50% effective concentration (EC50) (commonly the concentration giving half of the maximal effect) at P2Y purinoceptor 2 [4] came to 1.26 µM. In addition, the IC50 on P2Y purinoceptor 2 [2] turned out to be 1.51 µM. Besides, the Activity in assay [5] is 40%. Turning to `O=c1ccn(COCCOP(=O)(O)O)c(=O)[nH]1`, the half-maximal inhibitory concentration (IC50) at P2Y purinoceptor 2 [2] was greater than 500 µM. Further, the inhibition in assay [3] amounted to 16%.

For the molecule `O=c1ccn(COCCCOP(=O)(O)O)c(=O)[nH]1`, the half-maximal inhibitory concentration (IC50) at P2Y purinoceptor 2 [2] was found to be 338 µM. With `O=c1ccn(CCCP(=O)(O)OP(=O)(O)OP(=O)(O)O)c(=O)[nH]1`, the IC50 on P2Y purinoceptor 2 [2] came out at 500 µM. Moreover, the inhibition in assay [3] turned out to be 52%.

As for `O=c1ccn(CCCCCOP(=O)(O)O)c(=O)[nH]1`, the IC50 on P2Y purinoceptor 2 [2] stood at 267 µM. With `O=c1ccn(CCOP(=O)(O)OP(=O)(O)OP(=O)(O)O)c(=O)[nH]1`, the concentration for half-maximal inhibition (IC50) at P2Y purinoceptor 2 [2] (ng108-15) is no more than 500 µM. Moreover, the inhibition in assay [3] worked out at 60%.

Take `O=c1ccn(CCCCCP(=O)(O)OP(=O)(O)O)c(=O)[nH]1`: the half-maximal inhibitory concentration (IC50) on P2Y purinoceptor 2 [2] was 500 µM. Also, the inhibition in assay [3] turned out to be 55%.
